# Out of some 65,000 compounds screened, about 1,200 (1.8%) were called active.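 Rule for the calls: active = activation above the mean activation of all tested compounds plus 3 SD (cut at about 50% in these data); inactive = the rest.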 The full list was thinned out, with actives kept by preference.
# Target: Steroidogenic factor 1 (Homo sapiens) (UniProt Q13285)
# Experiment: activators of human SF-1, primary screen, cell-based, CHO-K1, Gal4-SF-1 LBD, luciferase luminescence (AID 522)
# Conditions: CHO-K1 Gal4-SF-1 LBD luciferase reporter; at 10 µM; hits give high values; % increase over DMSO SF-1-specific signal
# How it was run: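 Assay system – CHO-K1 cells with Gal4–hSF-1 LBD chimera plus Gal4-driven luciferase · Quantity – 4,000 cells per well · Times – compound added 1 h post-seeding, 20 h exposure at 37 °C, 5% CO2 · Measured by – luciferase light emission · Benchmarks – DMSO and mock-transfected background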
# Sequence of Steroidogenic factor 1 (Homo sapiens) (Q13285 whole entry, looked up, the tested form may be a part): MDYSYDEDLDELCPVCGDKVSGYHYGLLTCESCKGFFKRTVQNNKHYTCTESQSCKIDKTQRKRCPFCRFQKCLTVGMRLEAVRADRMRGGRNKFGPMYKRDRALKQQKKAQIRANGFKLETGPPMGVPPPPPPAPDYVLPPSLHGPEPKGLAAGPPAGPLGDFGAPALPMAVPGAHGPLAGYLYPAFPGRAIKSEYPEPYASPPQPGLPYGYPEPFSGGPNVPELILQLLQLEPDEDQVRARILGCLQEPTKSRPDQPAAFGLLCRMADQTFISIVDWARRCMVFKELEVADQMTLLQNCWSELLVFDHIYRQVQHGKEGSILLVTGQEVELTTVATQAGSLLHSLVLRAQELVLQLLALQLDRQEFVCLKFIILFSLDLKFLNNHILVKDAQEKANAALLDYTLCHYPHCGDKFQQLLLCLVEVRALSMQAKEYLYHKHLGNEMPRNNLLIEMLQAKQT
row,Structure (SMILES),activation
1,O=C(Nc1ccccc1C(F)(F)F)c1cc(-c2ccc(O)cc2)on1,64.4% (active)
2,COc1ccc(NC(=O)c2ccc(OC)cc2)cc1,30.5% (inactive)
3,CCOC(=O)C1CCN(C(=O)Cc2c(C(=O)O)[nH]c3ccccc23)CC1,-12.1% (inactive)
4,COC(=O)[C@H](C(C)C)n1c(C)c(C(C)=O)c(C(C)=O)c1C,5.7% (inactive)
5,O=C(Nc1ccc(-c2nnc(-c3ccccc3)o2)cc1)C1CCCO1 (configuration not stated),65.9% (active)
6,O=C(c1cnn2ccccc12)N1CCc2ccccc21,111% (active)
7,COC(=O)c1sc(NC(=O)c2ccc(OC)cc2OC)nc1C,-57.8% (inactive)
8,Nc1ccc(-c2nnc(-c3ccc(-c4ccccc4)cc3)o2)cc1,55.2% (active)
9,O=C(NCc1cn2ccsc2n1)Nc1ccc(Cl)cc1,-1.8% (inactive)
10,O=C(C1CCC(C(=O)N2CCCC2)CC1)N1CCCC1 (configuration not stated),-2.5% (inactive)
11,CCC1=C/C(=C\c2ccc3c(c2)OCO3)C(=O)S1,0.1% (inactive)
12,O=C(Nn1cnc2ccccc2c1=O)c1ccc(F)cc1Cl,64.7% (active)
13,CC(C)Cn1c(CCC(=O)O)ccc1-c1cccs1,2.5% (inactive)
14,CCN(CC(=O)Nc1ccc2c(c1)OCCO2)Cc1cc(=O)oc2cc(C)c(C)cc12,-19.6% (inactive)
15,O=C(Nc1ccc(NC(=O)c2cccs2)cn1)c1ccco1,73.3% (active)
16,COc1cc(OC)c(C(=O)NC2CCCCCC2)cc1OC,2% (inactive)
17,CC(=O)OC(C(=O)NC1CCCCC1)c1ccccc1 (configuration not stated),-11.8% (inactive)
18,COc1ccc(N2C(=O)c3cccc4cccc(c34)C2=O)nn1,0.5% (inactive)
19,CC1Cn2c(nnc2-c2cccs2)S1 (configuration not stated),-15.2% (inactive)
20,COc1ccc(-n2nnnc2SCC(=O)c2ccc(OC)c(OC)c2)cc1,-4.4% (inactive)
21,CCc1ccccc1NC(=O)c1cccs1,-5.6% (inactive)
22,O=C(O)Cc1ccc(NC(=O)c2cccs2)cc1,-7.4% (inactive)
23,O=C(Nc1ccc2c(c1)OCCO2)c1ccncc1,20.3% (inactive)
24,CCOC(=O)N1CCN(C(=O)C2CC(c3ccc(F)cc3)=NO2)CC1 (configuration not stated),-7.2% (inactive)
25,CC(C)Cc1cc(C(=O)Nc2cc(Br)ccc2O)no1,11.7% (inactive)
26,c1ccc(-c2nnc3n2NC(c2ccc4c(c2)OCO4)S3)cc1 (configuration not stated),-14.9% (inactive)
27,CCOc1cccc(C(=O)Nc2cccnc2)c1,6.8% (inactive)

# Reference: PubChem BioAssay AID522 (The Scripps Research Institute Molecular Screening Center, 2006)
